Blank lines part the entries; values can stand above or below the compound they belong to. The source made the active and inactive calls. No cut-off for these calls is given here.
Assays:
Format in all cases: functional
COLO 205 = assay: Growth inhibition of human COLO205 cells after 48 hrs by SRB assay; settings: COLO 205, 48 h
Procedure, shortened: (§1)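 NCI 60-cell-line screen: after preliminary screening, tested at five dose concentrations on 59 human tumour lines covering leukemia, lung, colon, CNS, melanoma, ovarian, renal, prostate and breast.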

MDA-MB-231 = assay: Growth inhibition of human MDA-MB-231 cells after 48 hrs by SRB assay; settings: MDA-MB-231, 48 h; procedure, shortened: as §1
NCI-H522 = assay: Growth inhibition of human NCI-H522 cells after 48 hrs by SRB assay; settings: NCI-H522, 48 h; procedure, shortened: as §1
MCF7 [1] = assay: Cytotoxicity against human MCF7 cells after 48 hrs assessed as inhibition of cell growth at 10 uM after 48 hrs by SRB assay relative to control; settings: MCF7, 48 h, read-out: GI
Procedure, shortened: (§2)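 SRB protein assay in DMEM with 10% FBS at 37 °C, 5% CO2, 100% relative humidity. Cells seeded in 96-well plates, incubated 24 h, then exposed to drug at 10 µM for 48 h and processed per standard protocol. Absorbance read at 560 nm; growth percentage calculated for test wells relative to control wells.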

UO-31 = assay: Growth inhibition of human UO31 cells after 48 hrs by SRB assay; settings: UO-31, 48 h
Procedure, shortened: (§3)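 NCI 60-cell-line panel, five-dose testing after preliminary screen; sulforhodamine B protein assay in DMEM with 10% FBS, 37 °C, 5% CO2, 100% humidity. Cells seeded and incubated 24 h before compound addition, then exposed 48 h. Absorbance read at 560 nm; growth percentage relative to control wells; GI50 taken as concentration giving 50% growth inhibition.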

OVCAR-4 = assay: Growth inhibition of human OVCAR4 cells after 48 hrs by SRB assay; settings: OVCAR-4, 48 h; procedure, shortened: as §1
HCC 2998 = assay: Growth inhibition of human HCC2998 cells after 48 hrs by SRB assay; settings: HCC 2998, 48 h; procedure, shortened: as §1
LOX IMVI = assay: Growth inhibition of human LOXIMVI cells after 48 hrs by SRB assay; procedure, shortened: as §1
SNB-75 = assay: Growth inhibition of human SNB75 cells after 48 hrs by SRB assay; settings: SNB-75, 48 h; procedure, shortened: as §3
SN12C = assay: Growth inhibition of human SN12C cells after 48 hrs by SRB assay; procedure, shortened: as §3
MCF7 [2] = assay: Cell cycle arrest in human MCF7 cells assessed as accumulation at G2/M phase at 4 uM after 24 hrs by FACS analysis (reference value: 34.88%)
EKVX = assay: Growth inhibition of human EKVX cells after 48 hrs by SRB assay; procedure, shortened: as §1
IGROV-1 = assay: Growth inhibition of human IGROV1 cells after 48 hrs by SRB assay; settings: IGROV-1, 48 h; procedure, shortened: as §1
HCT-116 = assay: Growth inhibition of human HCT116 cells after 48 hrs by SRB assay; settings: HCT-116, 48 h; procedure, shortened: as §1
M14 = assay: Growth inhibition of human M14 cells after 48 hrs by SRB assay; settings: M14, 48 h; procedure, shortened: as §1
UACC-257 = assay: Growth inhibition of human UACC257 cells after 48 hrs by SRB assay; settings: UACC-257, 48 h; procedure, shortened: as §3
A498 = assay: Growth inhibition of human A498 cells after 48 hrs by SRB assay; settings: A498, 48 h; procedure, shortened: as §1
MCF7 [3] = assay: Cell cycle arrest in human MCF7 cells assessed as accumulation at G1 phase at 4 uM after 24 hrs by FACS analysis (reference value: 58.33%)
NCI-H460 = assay: Growth inhibition of human NCI-H460 cells after 48 hrs by SRB assay; settings: NCI-H460, 48 h; procedure, shortened: as §1
MOLT-4 = assay: Growth inhibition of human MOLT4 cells after 48 hrs by SRB assay; settings: MOLT-4, 48 h; procedure, shortened: as §1
A549 = assay: Cytotoxicity against human A549 cells assessed as inhibition of cell growth at 10 uM after 48 hrs by SRB assay relative to control; settings: A549, 48 h, read-out: GI; procedure, shortened: as §2
DU-145 = assay: Growth inhibition of human DU145 cells after 48 hrs by SRB assay; settings: DU-145, 48 h; procedure, shortened: as §1
T47D = assay: Growth inhibition of human T47D cells after 48 hrs by SRB assay; procedure, shortened: as §3
NCI-H226 = assay: Growth inhibition of human NCI-H226 cells after 48 hrs by SRB assay; settings: NCI-H226, 48 h; procedure, shortened: as §1
OVCAR-8 = assay: Growth inhibition of human OVCAR8 cells after 48 hrs by SRB assay; settings: OVCAR-8, 48 h; procedure, shortened: as §1
PC-3 = assay: Cytotoxicity against human PC3 cells after 48 hrs assessed as inhibition of cell growth at 10 uM after 48 hrs by SRB assay relative to control; settings: PC-3, 48 h, read-out: GI; procedure, shortened: as §2
HT-29 = assay: Growth inhibition of human HT-29 cells after 48 hrs by SRB assay; settings: HT-29, 48 h; procedure, shortened: as §1
NCI-H23 = assay: Growth inhibition of human NCI-H23 cells after 48 hrs by SRB assay; settings: NCI-H23, 48 h; procedure, shortened: as §1
CCRF-CEM = assay: Growth inhibition of human CCRF-CEM cells after 48 hrs by SRB assay; procedure, shortened: as §1
MDA-MB-468 = assay: Growth inhibition of human MDA-MB-468 cells after 48 hrs by SRB assay; procedure, shortened: as §1
ACHN = assay: Growth inhibition of human ACHN cells after 48 hrs by SRB assay; procedure, shortened: as §1
CAKI-1 = assay: Growth inhibition of human Caki1 cells after 48 hrs by SRB assay; settings: CAKI-1, 48 h; procedure, shortened: as §1
SF-295 = assay: Growth inhibition of human SF295 cells after 48 hrs by SRB assay; settings: SF-295, 48 h; procedure, shortened: as §3
UACC-62 = assay: Growth inhibition of human UACC62 cells after 48 hrs by SRB assay; settings: UACC-62, 48 h; procedure, shortened: as §3
RPMI-8226 = assay: Growth inhibition of human RPMI8226 cells after 48 hrs by SRB assay; settings: RPMI-8226, 48 h; procedure, shortened: as §1
K562 = assay: Growth inhibition of human K562 cells after 48 hrs by SRB assay; settings: K562, 48 h; procedure, shortened: as §1
HEp-2 = assay: Cytotoxicity against human Hep2 cells after 48 hrs assessed as inhibition of cell growth at 10 uM after 48 hrs by SRB assay relative to control; procedure, shortened: as §2
HOP-92 = assay: Growth inhibition of human HOP92 cells after 48 hrs by SRB assay; settings: HOP-92, 48 h; procedure, shortened: as §1
U-251 = assay: Growth inhibition of human U251cells after 48 hrs by SRB assay; settings: U-251, 48 h; procedure, shortened: as §3
SNB-19 = assay: Growth inhibition of human SNB19 cells after 48 hrs by SRB assay; settings: SNB-19, 48 h; procedure, shortened: as §3
TK-10 = assay: Growth inhibition of human TK10 cells after 48 hrs by SRB assay; settings: TK-10, 48 h; procedure, shortened: as §3
HOP-62 = assay: Growth inhibition of human HOP62 cells after 48 hrs by SRB assay; settings: HOP-62, 48 h; procedure, shortened: as §1
Hs-578T = assay: Growth inhibition of human Hs578T cells after 48 hrs by SRB assay; procedure, shortened: as §1

GI50 (COLO 205): 2830 nM | GI50 (MDA-MB-231): 190 nM | GI50 (NCI-H522): 79 nM | GI50 (OVCAR-4): 370 nM | GI50 (HCC 2998): 370 nM | GI50 (HCT-116): 46 nM | GI50 (NCI-H460): 52 nM | GI50 (MOLT-4): 340 nM | GI50 (DU-145): 100 nM | GI50 (T47D): 1000 nM | GI50 (NCI-H226): 270 nM | GI50 (OVCAR-8): 250 nM | GI50 (HT-29): 3160 nM | GI50 (NCI-H23): 110 nM | GI50 (CCRF-CEM): 78 nM | GI50 (MDA-MB-468; MDA-MB-468, 48 h): 100 nM | GI50 (ACHN): 93 nM | GI50 (RPMI-8226): 150 nM | GI50 (K562): 42 nM | GI50 (U-251): 48 nM
Compound: COc1ccc(/C=C\c2cc(OC)c(OC)c(OC)c2)cc1OCC(=O)Nc1nc2ccccc2s1
inhibition of growth at 10 µM (MCF7 [1]): 72% | GI50 (UO-31): 580 nM | GI50 (LOX IMVI): 67 nM | GI50 (SNB-75): 46 nM | GI50 (SN12C): 370 nM | Activity (MCF7 [2]): 46% | GI50 (EKVX): 38 nM | GI50 (IGROV-1): 210 nM | GI50 (M14): 72 nM | GI50 (UACC-257): 11000 nM | GI50 (A498): 360 nM | Activity (MCF7 [3]): 25.94% | inhibition of growth at 10 µM (A549): 44% | inhibition of growth at 10 µM (PC-3): 44% | GI50 (CAKI-1): 410 nM | GI50 (SF-295): 220 nM | GI50 (UACC-62): 63 nM | growth inhibition (GI) (HEp-2): inactive | GI50 (HOP-92): 39 nM

GI50 (COLO 205): 100 nM | GI50 (MDA-MB-231): 1 nM | GI50 (NCI-H522): 1 nM | GI50 (OVCAR-4): 15 nM | GI50 (HCC 2998): 63 nM | GI50 (HCT-116): 3 nM | GI50 (NCI-H460): 7 nM | GI50 (MOLT-4): 3 nM | GI50 (DU-145): 1 nM | GI50 (T47D): 10000 nM | GI50 (NCI-H226): 3 nM | GI50 (OVCAR-8): 3 nM | GI50 (HT-29): 100 nM | GI50 (NCI-H23): 3 nM | GI50 (CCRF-CEM): 2 nM | GI50 (MDA-MB-468): inactive | GI50 (ACHN): 6 nM | GI50 (RPMI-8226): 3 nM | GI50 (K562): 2 nM | GI50 (U-251): 7 nM
Compound: COc1ccc(/C=C\c2cc(OC)c(OC)c(OC)c2)cc1O [COMBRETASTATIN A4]
GI50 (SNB-19): 3 nM | inhibition of growth at 10 µM (MCF7 [1]): 71% | GI50 (UO-31): 19 nM | GI50 (LOX IMVI): 3 nM | GI50 (SNB-75): 7 nM | GI50 (SN12C): 6 nM | Activity (MCF7 [2]): 61.23% | GI50 (TK-10): 100 nM | GI50 (EKVX): 79 nM | GI50 (HOP-62): 2 nM | GI50 (IGROV-1): 15 nM | GI50 (M14): 2 nM | GI50 (UACC-257): 3 nM | GI50 (A498): 6 nM | Activity (MCF7 [3]): 24.5% | inhibition of growth at 10 µM (A549): 55% | GI50 (Hs-578T): 1 nM | inhibition of growth at 10 µM (PC-3): 76% | GI50 (CAKI-1): 25 nM | GI50 (SF-295): 3 nM | GI50 (UACC-62): 5 nM | inhibition of growth at 10 µM (HEp-2; HEp-2, 48 h, read-out: GI): 64% | GI50 (HOP-92): 2 nM
